“Also recorded” adds a separate entry of the source. Read-outs that look alike come from different tables or passages of the source.
Tests used:
[1] = system: tumor suppressor miRNAs and onco-miRNAs; conditions: JJ012 cell line; ref [7]; cited from earlier work
[2] = system: G1/S phase cell cycle progression; conditions: chondrosarcoma, cited from earlier work
PTHR2 = assay: PathHunter β-arrestin; assay type: cell-based; conditions: antagonist mode, 6 μM
NTSR1 = assay: PathHunter β-arrestin; assay type: cell-based; conditions: antagonist mode, 6 μM
Summary of the method: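 GPCR-ED fusion and β-arrestin-EA fusion; arrestin recruitment restores β-galactosidase, read by chemiluminescence. Antagonist mode uses EC80 agonist challenge. % inhibition = 100 × (1 − (test − vehicle RLU)/(EC80 control − vehicle RLU)). Hit requires >35% inhibition and mean RLU below EC80 RLU − 3 × EC80 SD.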

DRD2L = assay: PathHunter β-arrestin; assay type: cell-based; conditions: antagonist mode, 6 μM
Summary of the method: (§1)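 Engineered cells express the receptor fused to one β-galactosidase fragment (ED) and β-arrestin fused to the complementing fragment (EA). Receptor activation recruits β-arrestin, which restores enzyme activity, and this is read by chemiluminescence (RLU). Agonist % activity is 100% × (test − vehicle)/(maximal control ligand − vehicle). Antagonist mode is challenged with an EC80 control agonist, and % inhibition is 100% × (1 − (test − vehicle)/(EC80 − vehicle)). Hits require >30% activity or >35% inhibition, plus a 3×SD RLU margin.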

GPR103 = assay: PathHunter β-arrestin; assay type: cell-based; conditions: 6 μM
Summary of the method: (§2)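 Vendor-run (DiscoveRx) PathHunter enzyme fragment complementation. β-Arrestin carries the EA fragment and the receptor carries ED; recruitment restores β-gal activity, read by chemiluminescence (RLU). Agonist % activity = vehicle-subtracted RLU relative to max control ligand (gpcrMAX) or to vehicle (orphanMAX). Antagonist % inhibition = 100% × (1 − vehicle-subtracted sample RLU / vehicle-subtracted EC80 agonist control RLU).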

CRTH2 = assay: PathHunter β-arrestin; assay type: cell-based; conditions: antagonist mode, 6 μM
Summary of the method: as §1

MUC5B [3] = assay: MUC5B ELISA, JJ012 cell lysates; assay type: cell-based; conditions: PRP-1 at 1 μg/ml; human JJ012 cell lysates
Summary of the method: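 Cells trypsinized at confluency and seeded in 6-well clusters at 1×10^6 cells/ml. Test compound added to experimental wells only, controls untreated. Overnight at 37°C, 5% CO2. Cells washed in ice-cold PBS with protease inhibitor, lysed in buffer with protease inhibitor (1:100), scraped and spun at 15,000 × g, 4°C. Protein measured in supernatant. MUC5B quantified with a commercial human MUC5B ELISA kit.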

HRH4 = assay: PathHunter β-arrestin; assay type: cell-based; conditions: antagonist mode, 6 μM
Summary of the method: as §2

PTHR1 = assay: PathHunter β-arrestin; assay type: cell-based; conditions: 6 μM
Summary of the method: (§3)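 β-Arrestin recruitment to GPCR read by β-galactosidase fragment complementation and chemiluminescence. Agonist: % = 100 × (test − vehicle)/(max control ligand − vehicle), hit at >30% and RLU > baseline + 3 SD. Antagonist, against EC80 agonist: % inhibition = 100 × (1 − (test − vehicle)/(EC80 − vehicle)), hit at >35% and RLU < EC80 − 3 SD.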

CALCR-RAMP2 = assay: PathHunter β-arrestin; assay type: cell-based; conditions: agonist mode, 6 μM
Summary of the method: (§4)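 β-Arrestin recruitment assay: the enzyme acceptor is fused to β-arrestin and the ED fragment to the GPCR. Recruitment restores β-galactosidase, read by chemiluminescence. % activity = 100% × (test − vehicle)/(max control ligand − vehicle). % inhibition = 100% × (1 − (test − vehicle)/(EC80 control − vehicle)). An agonist hit needs >30% activity and RLU > baseline + 3×SD. An antagonist hit needs >35% inhibition and RLU < EC80 RLU − 3×SD.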

F2RL1 = assay: PathHunter β-arrestin; assay type: cell-based; conditions: antagonist mode, 6 μM
Summary of the method: as §1

CCR10 = assay: PathHunter β-arrestin; assay type: cell-based; conditions: antagonist mode, 6 μM
Summary of the method: as §4

HRH2 = assay: PathHunter β-arrestin; assay type: cell-based; conditions: 6 μM
Summary of the method: as §2

KISS1R = assay: PathHunter β-arrestin; assay type: cell-based; conditions: 6 μM
Summary of the method: as §2

PTGIR = assay: PathHunter β-arrestin; assay type: cell-based; conditions: 6 μM
Summary of the method: as §3

SSTR5 = assay: PathHunter β-arrestin; assay type: cell-based; conditions: agonist mode, 6 μM
CCR7 = assay: PathHunter β-arrestin; assay type: cell-based; conditions: 6 μM
Summary of the method: as §1

mTOR kinase (mTORC1) = conditions: chondrosarcoma; ref [4],[5]; cited from earlier work
CXCR6 = assay: PathHunter β-arrestin; assay type: cell-based; conditions: 6 μM
Summary of the method: as §1

MUC5B [4] = assay: RT2 qPCR primer assay, JJ012 cells; assay type: cell-based, human; conditions: 1 μg/ml PRP-1; heat map, vs nontreated control, technical triplicates
Summary of the method: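 RNA extracted from treated and control JJ012 cells, checked by spectrophotometry and reverse transcribed. SYBR Green qPCR with custom primer assays on three samples in technical triplicates. Ct normalized to the average of GAPDH and ACTB. Fold change vs control by 2^−ΔΔCt, shown as a heat map of average Ct.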

CCR9 = assay: PathHunter β-arrestin; assay type: cell-based; conditions: 6 μM
Summary of the method: as §1

AGTRL1 = assay: PathHunter β-arrestin; assay type: cell-based; conditions: agonist mode, 6 μM
Summary of the method: as §4

CALCR-RAMP3 = assay: PathHunter β-arrestin; assay type: cell-based; conditions: antagonist mode, 6 μM
Summary of the method: as §4

CCR1 = assay: PathHunter β-arrestin; assay type: cell-based; conditions: antagonist mode, 6 μM
Summary of the method: as §4

CCR5 = assay: PathHunter β-arrestin; assay type: cell-based; conditions: antagonist mode, 6 μM
Summary of the method: as §1

MRGPRX2 = assay: PathHunter β-arrestin; assay type: cell-based; conditions: antagonist mode, 6 μM
Summary of the method: as §2

miR-302C = conditions: human chondrosarcoma; targets Nanog, c-Myc and Bmi1 also; ref [10]; cited from earlier work
CHRM2 = assay: PathHunter β-arrestin; assay type: cell-based; conditions: 6 μM
Summary of the method: as §1

Proline rich polypeptide 1 [PRP-1]
miRNA regulation [1]: upregulate tumor suppressor miRNAs and downregulate onco-miRNAs
cell cycle progression ([2]; ref [4],[5]): halting G1/S phase cell cycle progression
cell cycle progression ([2]; ref [6]): halts cell cycle progression in G1/S transition
% Inhibition (PTHR2): −1%
% Inhibition (NTSR1): −1%
% Inhibition (DRD2L): 2%
% Activity (GPR103; agonist mode): 2%
% Inhibition (GPR103; antagonist mode): 6%
% Inhibition (CRTH2): −8%
MUC5B presence in cell lysates (MUC5B [3]): 440 ng/mL
% Inhibition (HRH4): −9%
% Activity (PTHR1; agonist mode): 1%
% Inhibition (PTHR1; antagonist mode): −2%
% Activity (CALCR-RAMP2): 2%
% Inhibition (F2RL1): 3%
% Inhibition (CCR10): −3%
% Activity (HRH2; agonist mode): 1%
% Inhibition (HRH2; antagonist mode): 1%
% Activity (KISS1R; agonist mode): 1%
% Inhibition (KISS1R; antagonist mode): 3%
% Activity (PTGIR; agonist mode): 1%
% Inhibition (PTGIR; antagonist mode): −2%
% Activity (SSTR5): 1%
% Activity (CCR7; agonist mode): 1%
% Inhibition (CCR7; antagonist mode): −2%
mTOR kinase (mTORC1) inhibition (mTOR kinase (mTORC1)): mTOR kinase (mTORC1) inhibitor in chondrosarcoma
% Activity (CXCR6; agonist mode): 2%
% Inhibition (CXCR6; antagonist mode): −6%
gene expression (MUC5B [4]): high expression; also recorded: the most upregulation after the treatment with 1 μg/ml
% Activity (CCR9; agonist mode): 1%
% Inhibition (CCR9; antagonist mode): −6%
% Activity (AGTRL1): 1%
% Inhibition (CALCR-RAMP3): −8%
% Inhibition (CCR1): −3%
% Inhibition (CCR5): −2%
% Inhibition (MRGPRX2): −8%
miR-302c expression (miR-302C): epigenetically downregulates
% Activity (CHRM2; agonist mode): 1%
% Inhibition (CHRM2; antagonist mode): −6%

Reference: PMC5743405 (International Journal of Oncology, 2017)
